Source: ChEMBL document CHEMBL2331463, “Probing functional diversity in pactamycin toward antibiotic, antitumor, and antiprotozoal activity” (Bioorg Med Chem, 2013)
≈ marks a conversion by molar mass, not a printed value.

Columns and labels:
Plasmodium falciparum [1] = test: Antimalarial activity against Plasmodium falciparum 7G8 after 72 hrs by SYBR Green-based fluorescence assay; assay type: functional, organism-based; conditions: 7G8, 72 h
Procedure, shortened: (§1)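 Drug stocks were made at 10 mM in sterile distilled water and serially diluted in culture medium. These were added in quadruplicate to asynchronous P. falciparum cultures at 0.2% parasitemia and 2% hematocrit, then incubated 72 h at 37 °C. Lysis buffer containing SYBR Green I was added, followed by 1 h at room temperature in the dark. Fluorescence was read at ex 497/em 520 nm, and IC50 was obtained by nonlinear regression of logistic dose-response curves.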

Plasmodium falciparum [2] = test: Antimalarial activity against Plasmodium falciparum Dd2 after 72 hrs by SYBR Green-based fluorescence assay; assay type: functional, organism-based; conditions: Dd2, 72 h; procedure, shortened: as §1
Plasmodium falciparum [3] = test: Antimalarial activity against Plasmodium falciparum D6 after 72 hrs by SYBR Green-based fluorescence assay; assay type: functional, organism-based; conditions: D6, 72 h; procedure, shortened: as §1
[4] = Cytotoxicity against human MDA231 cells; assay type: functional, cell-based; conditions: MDA-MB-231
WI-38 = test: Cytotoxicity against human WI38 cells; assay type: functional, cell-based; conditions: for IC50: Homo sapiens, WI-38
HCT-116 = test: Cytotoxicity against human HCT116 cells; assay type: functional, cell-based
PC-3 = test: Cytotoxicity against human PC3 cells; assay type: functional, cell-based; conditions: for IC50: Homo sapiens, PC-3
Enterococcus faecalis = test: Antibacterial activity against Enterococcus faecalis ATCC 29212 after 20 hrs by broth microdilution method; assay type: functional; conditions: ATCC 29212, 20 h
Procedure, shortened: (§2)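 MIC determined by standard broth microdilution following CLSI recommendations (document M07-A8).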

Acinetobacter baumannii = test: Antibacterial activity against Acinetobacter baumannii clinical isolate after 20 hrs by broth microdilution method; assay type: functional; procedure, shortened: as §2
Pseudomonas aeruginosa = test: Antibacterial activity against Pseudomonas aeruginosa ATCC 27853 after 20 hrs by broth microdilution method; assay type: functional; conditions: ATCC 27853, 20 h; procedure, shortened: as §2
Klebsiella pneumoniae = test: Antibacterial activity against Klebsiella pneumoniae ATCC 700603 after 20 hrs by broth microdilution method; assay type: functional; conditions: ATCC 700603, 20 h; procedure, shortened: as §2
Staphylococcus aureus = test: Antibacterial activity against Staphylococcus aureus ATCC 25923 after 20 hrs by broth microdilution method; assay type: functional; conditions: ATCC 25923, 20 h; procedure, shortened: as §2
Escherichia coli = test: Antibacterial activity against Escherichia coli ATCC 25922 after 20 hrs by broth microdilution method; assay type: functional; conditions: ATCC 25922, 20 h; procedure, shortened: as §2

SMILES | IC50 (Plasmodium falciparum [1]) [nM] | IC50 (Plasmodium falciparum [2]) [nM] | IC50 (Plasmodium falciparum [3]) [nM] | MIC (Enterococcus faecalis) [µg/mL] | MIC (Acinetobacter baumannii) [µg/mL] | MIC (Pseudomonas aeruginosa) [µg/mL] | MIC (Klebsiella pneumoniae) [µg/mL] | MIC (Staphylococcus aureus) [µg/mL] | MIC (Escherichia coli) [µg/mL] | IC50 [4] [nM] | IC50 (WI-38) [nM] | IC50 (HCT-116) [nM] | IC50 (PC-3) [nM] | inhibition (INH) (WI-38) [%] | inhibition (INH) (PC-3) [%]
CC(=O)c1cccc(N[C@H]2[C@H](N)[C@]3(NC(=O)O[C@H]3C)[C@@](C)(O)[C@@]2(O)CO)c1 | > 2500 | > 2500 | > 2500 | > 128 | > 128 | > 128 | > 128 | > 128 | > 128 | > 1000 | > 1000 | > 1000 | > 1000 | – | –
CCN(CC)C(=O)N[C@@]1([C@H](C)O)[C@@H](N)[C@H](Nc2cccc(C(C)=O)c2)[C@](O)(CO)[C@]1(C)O | 42 | 40 | 29 | 128 (≈ 283 µM) | > 128 | > 128 | > 128 | 4 (≈ 8.84 µM) | > 128 | 440 | > 1000 | 230 | 400 | – | –
CC(=O)c1cccc(N[C@H]2[C@H](N)[C@@](NC(=O)N3CCCCC3)([C@H](C)O)[C@@](C)(O)[C@@]2(O)CO)c1 | 1600 | 2000 | > 2500 | > 128 | > 128 | > 128 | > 128 | > 128 | > 128 | > 1000 | > 1000 | > 1000 | > 1000 | – | –
CC(=O)c1cccc(N[C@H]2[C@H](N)[C@@](NC(=O)N3CCOCC3)([C@H](C)O)[C@@](C)(O)[C@@]2(O)CO)c1 | > 2500 | > 2500 | > 2500 | > 128 | > 128 | > 128 | > 128 | > 128 | > 128 | > 1000 | > 1000 | > 1000 | > 1000 | – | –
COc1cccc(N[C@H]2[C@H](N)[C@@](NC(=O)N(C)C)([C@H](C)O)[C@@](C)(O)[C@@]2(O)CO)c1 | 19.8 | 11.5 | 13.7 | > 128 | 128 (≈ 310 µM) | > 128 | > 128 | 16 (≈ 38.8 µM) | 64 (≈ 155 µM) | > 1000 | > 1000 | 390 | > 1000 | – | –
CC(=O)c1cccc(N[C@H]2[C@H](N)[C@]3(NC(=O)O[C@H]3C)[C@@](C)(O)[C@@]2(O)COC(=O)c2c(C)cccc2O)c1 [PACTAMYCATE] | > 2500 | > 2500 | > 2500 | > 128 | > 128 | > 128 | > 128 | > 128 | > 128 | > 1000 | > 1000 | > 1000 | > 1000 | – | –

More lines, main results first:

IC50 (Plasmodium falciparum [1]) [nM] | IC50 (Plasmodium falciparum [2]) [nM] | IC50 (Plasmodium falciparum [3]) [nM] | MIC (Enterococcus faecalis) [µg/mL] | MIC (Acinetobacter baumannii) [µg/mL] | MIC (Pseudomonas aeruginosa) [µg/mL] | MIC (Klebsiella pneumoniae) [µg/mL] | MIC (Staphylococcus aureus) [µg/mL] | MIC (Escherichia coli) [µg/mL] | SMILES | IC50 [4] [nM] | IC50 (WI-38) [nM] | IC50 (HCT-116) [nM] | IC50 (PC-3) [nM] | inhibition (INH) (WI-38) [%] | inhibition (INH) (PC-3) [%]
2.5 | < 2.5 | < 2.5 | 64 (≈ 151 µM) | 128 (≈ 302 µM) | 128 (≈ 302 µM) | 8 (≈ 18.8 µM) | 2 (≈ 4.71 µM) | 4 (≈ 9.42 µM) | CC(=O)c1cccc(N[C@H]2[C@H](N)[C@@](NC(=O)N(C)C)([C@H](C)O)[C@@](C)(O)[C@@]2(O)CO)c1 | 260 | > 1000 | 70 | 310 | – | –
10 | 9 | 9 | 128 (≈ 284 µM) | > 128 | > 128 | 128 (≈ 284 µM) | 8 (≈ 17.8 µM) | 64 (≈ 142 µM) | CC(=O)c1cccc(N[C@H]2[C@H](N)[C@@](NC(=O)N3CCCC3)([C@H](C)O)[C@@](C)(O)[C@@]2(O)CO)c1 | 120 | > 1000 | 90 | 150 | – | –
18.5 | 13.9 | 14.6 | > 128 | > 128 | > 128 | 64 (≈ 167 µM) | 64 (≈ 167 µM) | 32 (≈ 83.7 µM) | C[C@H](O)[C@]1(NC(=O)N(C)C)[C@@H](N)[C@H](Nc2ccccc2)[C@](O)(CO)[C@]1(C)O | > 1000 | > 1000 | 810 | > 1000 | – | –
< 2.5 | 7.4 | 6.5 | 128 (≈ 320 µM) | 64 (≈ 160 µM) | > 128 | 32 (≈ 79.9 µM) | 4 (≈ 9.99 µM) | 8 (≈ 20 µM) | C[C@H](O)[C@]1(NC(=O)N(C)C)[C@@H](N)[C@H](Nc2cccc(F)c2)[C@](O)(CO)[C@]1(C)O | > 1000 | > 1000 | 190 | > 1000 | 34 | 35
< 2.5 | 3.5 | 6.7 | 64 (≈ 142 µM) | 64 (≈ 142 µM) | > 128 | 128 (≈ 284 µM) | 2 (≈ 4.44 µM) | 16 (≈ 35.5 µM) | C[C@H](O)[C@]1(NC(=O)N(C)C)[C@@H](N)[C@H](Nc2cccc(C(F)(F)F)c2)[C@](O)(CO)[C@]1(C)O | 380 | > 1000 | 100 | 750 | 42 | –
2.5 | < 2.5 | < 2.5 | 128 (≈ 229 µM) | 16 (≈ 28.6 µM) | 128 (≈ 229 µM) | 32 (≈ 57.3 µM) | 0.12 (≈ 0.215 µM) | 16 (≈ 28.6 µM) | CC(=O)c1cccc(N[C@H]2[C@H](N)[C@@](NC(=O)N(C)C)([C@H](C)O)[C@@](C)(O)[C@@]2(O)COC(=O)c2c(C)cccc2O)c1 [PACTAMYCIN] | 500 | > 1000 | 70 | 240 | – | –
